From ChEMBL document CHEMBL1155014, “On the antibiotic activity of oxazolomycin” (2008)
Values after ≈ are worked out from the molar mass of the structure shown. Active and inactive are the calls of the source. No cut-off for these calls is given here.

Columns and labels:
Assay type in all cases: functional
Staphylococcus aureus [1] = test: Antibacterial activity against Staphylococcus aureus NCTC 6571 at 4 mg/ml by hole plate method; conditions: for zone of inhibition at 4000 µg/mL: read-out: IZ
In short: (§1)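 Hole-plate assay on bioassay plates seeded with the test organism. Compounds at 4 mg/ml in 7:3 DMSO/H2O were loaded into wells and incubated overnight at 37 °C. Inhibition zone diameters were then measured.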

Escherichia coli [2] = test: Antibacterial activity against Escherichia coli X580 at 4 mg/ml by hole plate method; conditions: for zone of inhibition at 4000 µg/mL: read-out: IZ; in short: as §1
Escherichia coli [3] = test: Antibacterial activity against Escherichia coli X580 at 4 mg/ml by hole plate method relative to cephalosporin C
In short: (§2)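 Hole-plate diffusion: compound solutions at 4 mg/ml (7:3 DMSO/H2O) were placed in wells and incubated overnight at 37 °C. Inhibition zone diameters were measured, and potency was expressed as zone size per mg/ml relative to standards prepared with cephalosporin C.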

Escherichia coli [4] = test: Antibacterial activity against Escherichia coli X580 by serial dilution
In short: (§3)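 MIC estimated by serial dilution of compound, each dilution assayed by the hole-plate method (overnight, 37 °C). The end point is the dilution at which no inhibition zone is obtained.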

Staphylococcus aureus [5] = test: Antibacterial activity against Staphylococcus aureus NCTC 6571 at 4 mg/ml by hole plate method relative to cephalosporin C; in short: as §2
Staphylococcus aureus [6] = test: Antibacterial activity against Staphylococcus aureus NCTC 6571 by serial dilution; in short: as §3

| MIC (Escherichia coli [4]) [mg/L] | MIC (Staphylococcus aureus [6]) [mg/L] | SMILES | Activity (Staphylococcus aureus [1]) | zone of inhibition at 4000 µg/mL (Escherichia coli [2]) [mm] | Activity (Escherichia coli [3]) [millimeter/mg/ml] | Activity (Escherichia coli [2]) | zone of inhibition at 4000 µg/mL (Staphylococcus aureus [1]) [mm] | Activity (Staphylococcus aureus [5]) [millimeter/mg/ml] |
| --- | --- | --- | --- | --- | --- | --- | --- | --- |
| 500 (≈ 1760 µM) |  | CC(C)(C(=O)NCc1ccccc1)C(O)c1ccccc1 (centres undefined) | inactive | 17 | 0.005 |  |  |  |
|  |  | CCCNC(=O)C(C)(C)C(O)c1ccccc1 (centres undefined) | inactive |  |  | inactive |  |  |
|  |  | CC(C)(C(=O)NCc1ccc(Br)cc1)C(O)c1ccccc1 (centres undefined) | inactive |  |  | inactive |  |  |
| 500 (≈ 1730 µM) | 4000 (≈ 13800 µM) | C=CCNC(=O)C(C)(C)C(O)CCCCc1ccccc1 (racemic) |  | 23 | 0.01 |  | 17 | 0.08 |
|  |  | C=CCNC(=O)C(C)(C)C(O)c1ccccc1 (racemic) | inactive |  |  | inactive |  |  |
|  |  | CC(C)(C(N)=O)C(O)/C=C/c1ccccc1 (centres undefined) | inactive |  |  | inactive |  |  |
| 500 (≈ 1490 µM) |  | C=CCNC(=O)C(C)(C)C(O)c1ccccc1/C=C/c1ccccc1 (centres undefined) |  | 20 | 0.01 |  | 14 | 0.06 |
| 1000 (≈ 3860 µM) |  | C/C(=C/C=C/c1ccccc1)C(O)C(C)(C)C(N)=O (centres undefined) |  | 28 | 0.03 |  | 14 | 0.05 |
| 1000 (≈ 3920 µM) |  | C=CCNC(=O)C(C)(C)C(O)CCCCCCC (centres undefined) | inactive | 22 | 0.01 |  |  |  |
|  |  | C=CCNC(=O)C(C)(C)C(O)Cc1ccccc1 (centres undefined) | inactive |  |  | inactive |  |  |
|  |  | C#CCNC(=O)C(C)(C)C(O)c1ccccc1 (centres undefined) | inactive | 15 | 0.003 |  |  |  |
|  |  | C=CCNC(=O)C(C)(C)C1(O)CCCCC1 | inactive |  |  | inactive |  |  |
